Consider 14 compounds from ChEMBL document CHEMBL3763011, “Carbohydrate-based inducers of cellular stress for targeting cancer cells” (Bioorg Med Chem Lett, 2016).

Calls of active or inactive are those of the source. No cut-off for these calls is given here.

In test [1] the test system is NCI-H1299. The experiment in a line: Induction of ROS generation in human NCI-H1299 cells at 100 uM after 5 hrs by DCF-DA staining-based assay. The format is functional. In outline: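 Single-point screen at 100 µM in duplicate, 5 h incubation in H1299 cells. ROS detected by DCF-DA fluorescence, reported as fold over non-treated control (Fi/Fo).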
For test [2], the target named is Endoplasmic reticulum chaperone BiP (Homo sapiens) (UniProt P11021). The experiment in a line: Induction of glucose-regulated protein 78 in HEK293 cells at 200 uM after 6 hrs by Western blotting method. In kind it is cell-based. Summed up: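 GRP78 (BiP) induction, an ER stress marker, assessed by Western blot of HEK293 lysates after treatment at 200 µM.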
Background: In western blotting, separated proteins are transferred to a membrane and probed.

Test [3] deals with NCI-H1299. Nature of the test: Cytotoxicity against human NCI-H1299 cells assessed as reduction in cell viability after 48 hrs by MTT assay. Particulars: for IC50: NCI-H1299, 48 h. In kind it is functional, cell-based. In outline: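 H1299 non-small cell lung carcinoma cells incubated with compound for 48 h. Viability by MTT relative to non-treated control (Vi/Vo). IC50 taken from dose–response.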
(In general: Tetrazolium assays rely on reduction of a dye to a coloured formazan, in cell work by metabolically active cells.)

Test [4] concerns NCI-H1299. Nature of the test: Induction of ROS generation in human NCI-H1299 cells at <= 50 uM after 5 hrs by DCF-DA staining-based assay. In kind it is functional. Summed up:
(§1)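 H1299 cells incubated 5 h with increasing compound concentrations (0–100 µM). ROS read with the cell-permeable probe DCF-DA. Fluorescence of treated cells (Fi) ratioed to non-treated control (Fo).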

The target in test [5] is T1, AMP-activated protein kinase, AMPK (Homo sapiens) (UniProt P54646+O43741+P54619+Q9UGJ0+Q9Y478+Q13131+Q9UGI9). Nature of the test: Activation of AMPK in HEK293 cells assessed as AMPK phosphorylation after 16 hrs by Western blotting method. The format is cell-based. Summed up:
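HEK293 cells treated with increasing concentrations of compound for 16 h; cell lysates analysed by Western blot with antibodies to phosphorylated AMPK (also p53).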

Test [6] concerns the target T1, AMP-activated protein kinase, AMPK (Homo sapiens). The experiment in a line: Activation of AMPK in HEK293 cells assessed as p53 stabilization at 0.03 to 0.1 mM after 16 hrs by Western blotting method. In kind it is cell-based.
Test [7] relates to NCI-H1299. Nature of the test: Induction of ROS generation in human NCI-H1299 cells at <= 100 uM after 5 hrs by DCF-DA staining-based assay. The format is functional.
The subject of test [8] is NCI-H1299. Nature of the test: Induction of ROS generation in human NCI-H1299 cells after 5 hrs by DCF-DA staining-based assay. In kind it is functional, cell-based. In outline:
as §1

The subject of test [9] is NCI-H1299. Nature of the test: Cytotoxicity against human NCI-H1299 cells assessed as reduction in cell viability at 100 uM after 48 hrs by MTT assay. The format is functional, cell-based. Summed up: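 H1299 cells treated at 100 µM for 48 h in duplicate. MTT viability expressed as treated versus non-treated control (Vi/Vo).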
In test [10] the test system is NCI-H1299. The experiment in a line: Induction of ROS generation in human NCI-H1299 cells at […] after 5 hrs by DCF-DA staining-based assay.
Test [11] relates to NCI-H1299. Nature of the test: Cytotoxicity against human NCI-H1299 cells assessed as viability at 500 uM after 48 hrs by MTT assay. The format is functional. Particulars: NCI-H1299, 48 h, read-out: Activity. In outline: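 H1299 non-small cell lung carcinoma cells incubated with compound for 48 h; viability read by MTT assay and expressed as treated (Vi) relative to non-treated control (Vo).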

Sequence of Endoplasmic reticulum chaperone BiP (Homo sapiens) (P11021 whole entry): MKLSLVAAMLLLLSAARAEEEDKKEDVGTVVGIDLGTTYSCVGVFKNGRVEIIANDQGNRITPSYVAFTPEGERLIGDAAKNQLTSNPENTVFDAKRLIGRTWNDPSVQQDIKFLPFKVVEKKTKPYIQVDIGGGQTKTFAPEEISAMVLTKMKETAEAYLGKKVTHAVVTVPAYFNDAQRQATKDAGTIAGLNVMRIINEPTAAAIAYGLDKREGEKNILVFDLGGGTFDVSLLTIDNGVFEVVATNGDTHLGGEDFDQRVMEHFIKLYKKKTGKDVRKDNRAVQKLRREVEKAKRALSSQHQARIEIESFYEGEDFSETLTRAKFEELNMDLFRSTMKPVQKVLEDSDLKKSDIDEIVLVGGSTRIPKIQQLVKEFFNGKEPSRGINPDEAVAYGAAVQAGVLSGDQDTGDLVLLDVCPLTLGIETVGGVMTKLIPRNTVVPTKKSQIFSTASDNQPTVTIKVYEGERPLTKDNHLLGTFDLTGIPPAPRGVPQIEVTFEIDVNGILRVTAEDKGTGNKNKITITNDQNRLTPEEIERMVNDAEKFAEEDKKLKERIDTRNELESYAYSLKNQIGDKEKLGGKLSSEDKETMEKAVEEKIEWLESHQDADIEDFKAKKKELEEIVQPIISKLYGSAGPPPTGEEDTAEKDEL

For the compound `O=c1oc2ccccc2cc1N[C@@H]1OC[C@H](O)[C@H](O)[C@H]1O`, the “fold change (FC)” value with NCI-H1299 [1] was “>=2”.
Usually IC50 stands for the concentration needed to halve the response being measured. Consider `CC(=O)O[C@@H]1[C@@H](OC(C)=O)[C@H](OC(C)=O)CO[C@H]1Nc1cccc2ccccc12`, for which the result in test [2] and in [6] was Active. For the same compound, in the test on NCI-H1299 [3], the 50% inhibitory concentration (IC50) is 30 µM. The “fold change (FC)” value in the test on NCI-H1299 [4] is 1.5. Also, the Activity result in test [5] is “Dose-dependent effect”.
`C[C@@H]1OC(Nc2cccc3ccccc23)[C@H](O)[C@H](O)[C@H]1O` (stereo partly specified): the “fold change (FC)” value with NCI-H1299 [1] was “>=2”.
Take `O=C[C@H](O)[C@@H](O)[C@H](O)CO`: the outcome in the test on NCI-H1299 [3] was inactive.
With `O[C@H]1[C@H](O)[C@@H](Nc2cccc3ccccc23)OC[C@H]1O`, the “fold change (FC)” value with NCI-H1299 [7] is reported as 2; in the test on NCI-H1299 [1], “>=2”. Further, the Activity result in the test with NCI-H1299 [8] was “Dose-dependent effect”. In addition, the result in the test with NCI-H1299 [9] was Active. In the test on NCI-H1299 [3], the 50% inhibitory concentration (IC50) amounted to 75 µM.
Take `OO` [HYDROGEN PEROXIDE]: in the test on NCI-H1299 [3], the IC50 came to 60 µM.
Consider `OC[C@H]1OC(O)C[C@@H](O)[C@@H]1O` (stereo partly specified), for which the “fold change (FC)” value in the test on NCI-H1299 [10] is 1.5. Also, in the test on NCI-H1299 [11], the viability at 500 µM was 80%. Besides, the Activity result in test [5] is “Dose-dependent effect”.
As to `O[C@H]1[C@H](O)[C@@H](Nc2ccccc2)OC[C@H]1O`, the result in the test with NCI-H1299 [9] was Active. Further, in the test with NCI-H1299 [1], the outcome was inactive.
For `CC(=O)OC1OC[C@@H](OC(C)=O)[C@H](OC(C)=O)[C@H]1OC(C)=O` (stereo partly specified), in the test with NCI-H1299 [3], the result was inactive.
`O[C@@H]1[C@@H](O)[C@H](Nc2cccc3ccccc23)OC[C@H]1O`: the result (in test [2]; in the test with NCI-H1299 [9]) was Active. In addition, the results for the “fold change (FC)” value with NCI-H1299 [7] and in the test with NCI-H1299 [1] were 2 and “>=2”, respectively. The Activity entry with NCI-H1299 [8] was “Dose-dependent effect”. Also, the IC50 in the test with NCI-H1299 [3] is 75 µM.
Regarding `O[C@@H]1[C@@H](O)[C@@H](O)CO[C@H]1Nc1ccccc1`, the outcome in the test with NCI-H1299 [9] was Active.
Regarding `OC[C@H]1OC(Nc2cccc3ccccc23)[C@H](O)[C@@H](O)[C@H]1O` (stereo partly specified), in the test on NCI-H1299 [1], the “fold change (FC)” value is on record as “>=2”.
Regarding `O[C@H]1[C@H](O)[C@H](Nc2ccccc2)OC[C@H]1O`, the result in the test with NCI-H1299 [9] was Active. Further, the result in the test with NCI-H1299 [1] was inactive.
`CC(=O)N[C@H]1C(Nc2ccc3nccnc3c2)O[C@H](CO)[C@@H](O)[C@@H]1O` (stereo partly specified): the “fold change (FC)” value in the test with NCI-H1299 [1] was “>=2”.
